Sampled rows, rich in hits. Any-hit rate of the full collection: about 0.99%.
NSD2 inh: NSD2 (human) methyltransferase inhibition; O96028; NSD2 peptide methylation, AlphaScreen, 120 min; inhibition, % at 12.5 µM; 310,000 compounds, 0.54% hits; in the data active means inhibition above about 50%
NPR1 activator: GC-A (human) enzyme activation | 370,000 compounds, 0.14% hits | AID 1671463 | HEK293 GC-A cells, cGMP TR-FRET, EC30 ANP; 0% at EC30 ANP, 100% saturating ANP | activation, % at 10 µM | P16066; in the data active means activation above about 40%
FN deposition inh: fibronectin deposition inhibition. AH1F fibroblasts, Alexa488-fibronectin deposition fluorescence, overnight. inhibition, % at 12.6 µM. 350,000 compounds, 0.086% hits. AID 743247;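 active means mean inhibition across replicates of 30% or more, regardless of how many single replicates reach that level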;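 further: positive control wells lacked labelled fibronectin entirely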
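Assay system: AH1F fibroblasts assembling fluorescent fibronectin matrix; Amount: 10000 AH1F cells per well; Buffer or medium: DMEM, 2% serum; Probe or stimulus: Alexa488-fibronectin, 24 nM final in well; Doses: single compound dose, delivered by pin transfer; Incubation: 1 h adhesion, overnight exposure; Measured by: fluorescence 485/525 nm; Read-out: fibronectin deposition inhibition.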
CaV13 ICDI inh: Disruptors of the CACNA1D IQ motif to Ca2+-dependent inactivation inhibitor domain association, primary screening, Förster resonance energy transfer in intact living …. 340,000 compounds, 0.098% hits. inhibition, % at 12.3 µM. HEK cells, CFP/YFP FRET ICDI-IQ, plate reader, 10 min; percent FRET-ratio fall versus neutral wells;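 active means mean replicate inhibition of at least 30% and at least 1% of replicates passing that level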;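 further: 0% = median of the neutral control wells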
CASP6 VEID inh: inhibitors of human caspase-6; P55212; purified caspase-6, Z-VEID-R110 cleavage fluorescence; inhibition, % at 12.5 µM; 350,000 compounds, 0.53% hits; AID 686996;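 active means mean inhibition across replicates at least about 35%, with every replicate also reaching that limit, limit read from the data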;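 further: 0% = median of neutral control wells and 100% = no fluorescence left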
Target sequence (P55212 24-179 limits assumed): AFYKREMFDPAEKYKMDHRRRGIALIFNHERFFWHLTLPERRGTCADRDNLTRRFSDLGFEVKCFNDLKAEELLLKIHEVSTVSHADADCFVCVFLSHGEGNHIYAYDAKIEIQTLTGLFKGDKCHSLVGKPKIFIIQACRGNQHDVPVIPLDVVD
Target sequence (P55212 194-293 limits assumed): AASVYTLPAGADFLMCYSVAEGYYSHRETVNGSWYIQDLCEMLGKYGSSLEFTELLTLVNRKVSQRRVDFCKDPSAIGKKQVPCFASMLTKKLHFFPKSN
NPR2 activator: GC-B (human) receptor activation. P20594. HEK293-GC-B cells, CNP EC30, cGMP TR-FRET; 0% at EC30 CNP, 100% saturating CNP. activation, % at 10 µM. 370,000 compounds, 0.11% hits. AID 1920062;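 active means activation at 10 µM reaching about 35% in either raw or pattern-adjusted values, limit read from the data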
Starred values were filed as active, the others as inactive; nt = no result given.

SMILES	NSD2 inh	NPR1 activator	FN deposition inh	CaV13 ICDI inh	CASP6 VEID inh	NPR2 activator
CCc1ccc(-n2c(SCC(=O)NC3CCS(=O)(=O)C3)nc3ccccc3c2=O)cc1 (stereo unspecified)	0	0	1	-2	45*	-2
CCCNC(=O)N(C)C[C@H]1Oc2ncc(-c3ccncc3)cc2C(=O)N([C@@H](C)CO)C[C@@H]1C	nt	nt	0	nt	5	nt
O=[N+]([O-])c1ccccc1/C=C\C=N\N1CCN(c2ccccc2)CC1	93*	1	2	-5	1	-2
CCOC(=O)c1c(C)oc2c1c(C=NCc1ccccn1)c(O)c1ccccc12	nt	11	13	-6	60*	3
CO[C@H]1CN(C)C(=O)c2cc(NS(=O)(=O)CC(F)(F)F)ccc2OC[C@@H](C)N(C(=O)NC(C)C)C[C@H]1C	nt	nt	-5	nt	0	nt
Cc1ccc(CN2C(=O)N/C(=C\c3ccc(-c4ccc(C(=O)O)cc4C)o3)C2=O)cc1	2	4	2	3	28	-6
CCOC(=O)CSc1nc2c(sc3ccc([N+](=O)[O-])cc32)c(=O)n1Cc1ccco1	-1	48*	2	-3	nt	50*
CO[C@H]1CN(C)C(=O)c2cc(NC(=O)CC(F)(F)F)ccc2OC[C@H](C)N(C(=O)c2ccccc2F)C[C@H]1C	nt	nt	6	nt	1	nt
CCS(=O)(=O)Nc1ccc2c(c1)C(=O)N(C)C[C@H](OC)[C@H](C)CN(C(=O)COC)[C@H](C)CO2	nt	nt	-11	nt	nt	nt
CCN(C(=O)COC(=O)CNC(=O)c1ccc(C)cc1)c1c(N)n(Cc2ccccc2)c(=O)[nH]c1=O	122*	1	7	-6	4	4
COc1cccc(/C=C(\C#N)c2nc3ccc(C)cc3[nH]2)c1OCC(=O)O	-4	5	-1	-1	4	-2
Oc1cccc(/C=N/N(Cc2ccccc2)c2ccccc2)c1	11	-12	21	1	1	-5
C[C@@H]1CN([C@@H](C)CO)C(=O)c2cc(C#CCN(C)C)cnc2O[C@@H]1CN(C)C(=O)c1ccc2c(c1)OCO2	nt	nt	2	nt	-3	nt
COc1ccc(CCNCCC(c2ccccc2)c2ccccc2)cc1OC	45	-19	2	-5	-4	-14
O=c1oc2cc(O)ccc2cc1-c1nc2ccccc2o1	-18	-4	-21	38*	18	-2
CCOc1cccc(/C=C(/C#N)c2nc3ccccc3[nH]2)c1OCC(=O)O	1	3	0	-7	45*	1
COP(=O)(OC)c1ccc(NCc2cc(O)ccc2O)cc1	26	5	-4	-11	53*	-2
O=C(N/N=C\C=C\c1ccc([N+](=O)[O-])o1)c1cccs1	3	-14	5	-4	56*	1
O=C(c1cnn2c(-c3ccccc3)cc(-c3ccccc3)nc12)N1CCN(Cc2ccccc2)CC1	-13	30	-2	-3	-5	35*
Cc1c(NS(=O)(=O)c2cccc(C(=O)NCc3ccccc3Cl)c2)c(=O)n(-c2ccccc2)n1C	-3	0	-5	-6	4	-2
CC1CCCC(NC(=O)c2ccc3c(SCC(=O)O)c4c(nc3c2)CCC4)C1C (stereo unspecified)	nt	-5	-3	-6	43*	-1
CCc1ccc(O)c(N=Cc2ccccc2O)c1	nt	-1	nt	-8	0	-2
C[C@H](O)[C@@H]1C(=O)N2CCc3c([nH]c4ccccc34)[C@@H]2C[C@@H]1N(C)C(=O)Nc1cccc2ccccc12	nt	0	-12	-10	82*	6
CC(/C=N/Nc1nc(C)cc(=O)[nH]1)=C\c1ccccc1	0	-7	-4	-19	2	-4
O=C(N/N=C/c1ccc(O)c(O)c1)N/N=C/c1ccc(O)c(O)c1	nt	-2	2	-3	75*	-4
SMILES	NSD2 inh	NPR1 activator	FN deposition inh	CaV13 ICDI inh	CASP6 VEID inh	NPR2 activator
O=C(O)Cc1cn(Cc2ccc(F)cc2)c2ccccc12	3	3	nt	-7	2	8
O=c1cc(-c2ccc(O)cc2)oc2c(O)c(O)c(O)c(O)c12	nt	-1	nt	nt	63*	-7
C=CCn1c(NCCO)nc2sc3c(c2c1=O)CCC3	nt	6	37*	-3	2	0
CCOc1ccc(N(CC(=O)Nc2cc(Cl)ccc2C)S(C)(=O)=O)cc1	-3	-8	-10	-4	57*	0
Cc1ccc(-n2c(C)cc(/C=N/NC(=O)CC3(C)OCCO3)c2C)c(C)c1	1	-1	nt	1	nt	-8
COc1ccccc1NC(=O)CSc1sc2c(O)cc(=O)[nH]c2c1C#N	nt	-4	8	-3	31	1
CCC(=O)N1CCCCN2[C@H](C1)[C@H](c1ccc(C#Cc3ccccc3)cc1)[C@@H]2CO	nt	nt	nt	nt	-4	nt
COCC(=O)OC1CCn2c1nc1c2C(=O)C(C)=C(NC(C)=O)C1=O (stereo unspecified)	nt	-5	1	-5	99*	3
CC(C)CN1C(=O)NC2(CCCc3ccccc32)C1=O (stereo unspecified)	24	4	nt	nt	40*	1
CCCNC(=O)Nc1ccc2c(c1)C(=O)N(C)[C@H]1CC[C@H](CC(=O)NCc3ccccc3)O[C@H]1CO2	nt	nt	-6	nt	nt	nt
O=C1C(Cl)=C(NCc2cccnc2)C(=O)c2ccccc21	48	7	13	-2	87*	-2
CCCC(=O)Nc1ccc2c(c1)OC[C@H](C)N(C(=O)CN(C)C)C[C@@H](C)[C@@H](OC)CN(C)C2=O	nt	nt	-9	nt	nt	nt
COc1cc(O)c2c(c1)oc(=O)c1c3cc(O)c(O)cc3oc21	nt	nt	nt	nt	77*	nt
CN1[C@H](C(=O)NCc2ccc(F)cc2)[C@@H](CO)[C@@H]2Cn3c(ccc(-c4ccccc4F)c3=O)[C@@H]21	nt	nt	nt	nt	-1	nt
O=C1NC2c3c(I)sc(I)c3C(=O)C2O1 (stereo unspecified)	1	9	2	-8	34	5
COc1cccc(C(=O)OC(C)C(=O)NCC2CCCCC2)c1 (stereo unspecified)	-2	-1	-8	-3	36*	-5
CO[C@@H]1CN(C)C(=O)c2ccc(NC(=O)c3ccc4c(c3)OCO4)cc2OC[C@H](C)N(CC2CC2)C[C@H]1C	nt	nt	3	nt	-1	nt
FC(F)(F)c1ccc(Cl)c(-n2c(-c3cc(-c4ccco4)[nH]n3)n[nH]c2=S)c1	5	-9	7	-4	69*	-5
CCCN1C(=O)c2cc(C(=O)NC3CCCCCC3)ccc2C1O (stereo unspecified)	nt	0	-5	-2	0	3
O=C(COC(=O)c1ccccc1Cc1ccccc1)NC1CCS(=O)(=O)C1 (stereo unspecified)	-1	0	nt	nt	0	-3
